DNA FID counter = compounds displacing fluorescent DNA intercalator, primary screen, artefact control for HCV NS3 helicase inhibitor project, biochemical, FID fluorescence | actives 0.17% (n = 290,000) | inhibition, % at 7.9 µM | DNA fluorescent intercalator displacement; in the data active = inhibition above about 37%;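 also: higher means more ethidium bromide displaced from hairpin DNA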
MEX-5 binding = MEX-5 zinc finger RNA-binding disruptors – biochemical, C. elegans, fluorescence polarization, MLPCN library, primary screen; Zinc finger protein mex-5 (Caenorhabditis elegans), Q9XUB2; MEX-5/FITC-TCR2 RNA binding; stronger effect = lower value; activity score (negative = inhibition of binding), % at 10 µM; actives 0.38% (n = 300,000);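 active = inhibition past about -25% in most replicates, and total fluorescence under double the plate's negative control median, limit read from the data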
Target sequence (Q9XUB2 whole entry, looked up): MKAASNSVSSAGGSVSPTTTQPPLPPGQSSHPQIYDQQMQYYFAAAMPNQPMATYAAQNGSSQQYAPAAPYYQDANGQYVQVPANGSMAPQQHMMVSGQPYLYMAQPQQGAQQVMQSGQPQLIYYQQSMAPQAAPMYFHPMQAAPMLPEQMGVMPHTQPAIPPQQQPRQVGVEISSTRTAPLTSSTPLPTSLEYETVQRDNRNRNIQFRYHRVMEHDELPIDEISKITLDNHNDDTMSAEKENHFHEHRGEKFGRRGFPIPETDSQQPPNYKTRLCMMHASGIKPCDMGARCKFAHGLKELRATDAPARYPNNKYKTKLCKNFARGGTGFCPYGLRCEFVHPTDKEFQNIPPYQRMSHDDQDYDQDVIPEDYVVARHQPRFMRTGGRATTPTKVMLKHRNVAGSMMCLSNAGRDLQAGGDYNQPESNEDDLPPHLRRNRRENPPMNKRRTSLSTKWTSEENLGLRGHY
core dimer inh = inhibitors of HCV core protein dimerization, primary screen, biochemical, TR-FRET, high-throughput | TR-FRET GST/Flag-core106 dimerization, 1536-well | inhibition, % at 5 µM | AID 1899, 2009 | actives 0.33% (n = 300,000);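 active = inhibition above the mean of all tested compounds plus 3 SD, set per screening campaign, cut at about 45% in these data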
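Test system: GST/Flag-tagged HCV core106 proteins; Medium: KF-containing HEPES buffer, pH 7.45, DTT, CHAPS, BSA; Times: compound-protein-antibody incubation 4 h at 22.5 °C; Detection: TR-FRET 671 and 617 nm emission; Benchmarks: wells lacking GST-core106 and wells with excess unlabelled core106.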
NRP1-CendR mod = modulators of CendR peptide binding to NRP-1, primary screen, biochemical, fluorescence polarization, uHTS; actives 0.85% (n = 360,000); AID 602438, 2012; Neuropilin-1 (Homo sapiens), O14786; inhibition, % at 25 µM; FAM-RPARPAR peptide binding to NRP-1;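 active = inhibition or corrected inhibition above about 18%, plus a signal ratio from 0.5 to 1.5, limit read from the data, passing the limit was not always enough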
A number is an active result; i = inactive; nt = no result given. Shown are actives, neighbours in structure and some others; about 1.5% of the full set was active somewhere.

SMILES	DNA FID counter	MEX-5 binding	core dimer inh	NRP1-CendR mod
CC(C)=CCC[C@H](C)C[C@@H]1CC2=C(C(=O)OC(C)(C)O2)[C@H](c2ccc(Cl)cc2)O1	nt	nt	nt	i
COC(=O)C1CC2=C(CCCC2=O)NC1=O (stereo unspecified)	nt	nt	nt	i
CCOC(=O)c1ccc(NC(=O)c2ccccc2)cc1	i	i	i	23.1
CCCN1CCN(CCCNC(=O)c2cc3c(=O)oc4ccc(C)cc4c3s2)CC1	i	i	i	i
CC1(NC(=O)Cc2csc(-c3cccc(Cl)c3)n2)CCS(=O)(=O)C1 (stereo unspecified)	nt	nt	nt	i
Cc1cc(NC(=O)CCCC(=O)NCc2ccccc2)no1	i	i	i	36
COc1cc(NC(=O)C/C(C)=N/NC(=O)c2ccccn2)c(OC)cc1Cl	i	i	i	23
Cc1cc(O)c(C=Nc2ccc(N3CCOCC3)cc2)c(C)c1Cl	i	i	i	i
CC(=O)c1ccc(N2CCN(Cc3cc(=O)n4c(-c5ccccc5)csc4n3)CC2)cc1	nt	nt	nt	i
COc1ccc(OC)c(NC(=O)CSC2=NN3CCCC(=O)N=C3S2)c1	i	i	i	i
N#Cc1c(N2CCCC2)nc(N)c2c(N)nc(N3CCCC3)cc12	i	i	i	32
Cc1ccc(CNC(=O)c2cc3c(=O)n4ccccc4nc3n(Cc3ccco3)c2=N)cc1	nt	i	i	i
COc1cc(OC)c2ccc(=O)oc2c1C(CCN1CCCC1)c1ccc(N(C)C)cc1 (stereo unspecified)	nt	i	i	i
COC/C=C/C1=CC2=CC(=O)C(C)(OC(=O)c3cnc4ccccc4n3)C(=O)C2=CN1c1ccc(CO)cc1 (stereo unspecified)	i	i	56	nt
CCOP(=O)(OCC)C(C#N)=C1SCN(c2ccccc2)CS1	i	i	90	i
CCOC(=O)c1[nH]c(C)c(C(=O)NCC2CCCO2)c1C (stereo unspecified)	i	i	i	22
Cc1ccc(Cn2c(SCC(=O)Nc3cc(C)on3)nc3ccccc3c2=O)cc1	i	i	62	28
Cc1ccc(-n2nnnc2SCC(=O)Nc2ccc3c(c2)COC3=O)cc1C	i	i	49.4	i
Cc1ccc(/C=C2/C(=O)c3ccc(C(=O)O)cc3C2=O)o1	i	-26	nt	i
COC(=O)c1cc(=O)c2c(ccc3oc(=O)ccc32)[nH]1	nt	nt	nt	i
CC(C)Cn1c(N)c(C(=O)COC(=O)c2cc(-c3ccco3)nc3ccccc23)c(=O)n(C)c1=O	i	i	53.5	i
COc1ccc(C(=O)c2c(C)c3ccccc3n2CC(O)CNC(C)C)cc1 (stereo unspecified)	37	i	i	i
Clc1ccc(-c2nc(NCCCN3CCOCC3)c3ccccc3n2)cc1	48	i	i	i
COc1ccc(NC(=O)c2cc(-c3cc(F)ccc3OC)n[nH]2)cn1	nt	nt	nt	i
CCNC(=O)C1(C)CCN(C(=O)c2ccccc2OC)C1 (stereo unspecified)	nt	nt	nt	i
SMILES	DNA FID counter	MEX-5 binding	core dimer inh	NRP1-CendR mod
C=CCn1ccc(=NC=C(C#N)C#N)c2ccccc21	i	-75	i	i
O=C(NCC1CCCCC1)c1csc([C@@H]2O[C@H](CO)[C@H](O)[C@H](O)[C@H]2O)n1	nt	nt	nt	i
CN(C)c1ccc(-c2nnc(-c3ccc(S(=O)(=O)C(F)F)cc3)o2)cc1	i	-33.7	i	i
CCN(CC)C(=O)CSc1nsc(SCC(=O)N(CC)CC)c1C#N	i	nt	i	i
CCC(C)Nc1nc(N)c([N+](=O)[O-])c(Nc2cc(OC)ccc2OC)n1 (stereo unspecified)	i	i	i	52.2
COc1ccc(OC)c2c1CCC1(C2)NC(=O)NC1=O (stereo unspecified)	nt	nt	nt	i
CN(C)/C=C1\NC(=S)N(c2ccccc2)C1=O	i	i	i	24.7
O=C(NCCCN1CCOCC1)c1ccc(CSc2ccc(Cl)cc2)cc1	38.0	i	i	i
CCOC(=O)C1=C(C)NC2=C(C(=O)CCC2)C1c1cn(Cc2ccc(Cl)cc2Cl)nc1-c1ccccc1 (stereo unspecified)	i	i	i	25
CC(C)Cc1ccc(C(C)C(=O)Nc2ccc(O)cc2)cc1 (stereo unspecified)	i	i	i	38.0
COc1ccc(S(=O)(=O)CC(=O)c2cc3cc(Br)ccc3oc2=O)cc1	i	i	i	i
CCOC(=O)c1cc2c(=O)n3ccccc3nc2n(CC2CCCO2)c1=NC(=O)/C=C/c1ccccc1 (stereo unspecified)	i	i	i	29
Cc1ccc(SC[C@H](c2ccccc2)N2CCN(CC(C)C)CCC2=O)cc1	nt	i	nt	32.7
Cn1nc(C(=O)NNC(=O)c2ccc(Cl)cc2)ccc1=O	nt	i	i	i
COc1ccc(CC(=O)OCC(=O)c2ccc(OC)cc2)cc1	i	i	i	i
CC1CN(C(=O)c2ccc(S(=O)(=O)Nc3ccccc3Cl)cc2)CC(C)O1 (stereo unspecified)	i	i	i	i
O=c1[nH]c(=O)n(C2OC(CO)C(O)C2O)c2c1CCCC2 (stereo unspecified)	nt	nt	nt	22.9
O=C(O)C1OC1(c1ccccc1Cl)c1ccccc1Cl (stereo unspecified)	nt	nt	nt	24
COc1ccc(-c2nnc(-c3ccc(N(C)C)cc3)o2)cc1	i	i	i	i
Cc1ccc(-c2nc(NCCN3CCOCC3)c3ccccc3n2)cc1	46	i	i	i
Fc1ccc(Nc2nnc(-c3ccncc3)s2)cc1Cl	nt	nt	nt	35.2
OCCOC1CCCc2oc(-c3ccccc3)c(C#CC3(O)CCCCC3)c21 (stereo unspecified)	nt	nt	nt	i
COc1ccc(C(=O)c2[nH]c(N)c(C(=O)NCCc3c[nH]c4ccccc34)c2-c2c(F)cccc2Cl)cc1	nt	nt	nt	i
CC1(OC(=O)c2cnc3ccccc3n2)C(=O)C=C2C=C(C3CC3)OC=C2C1=O (stereo unspecified)	nt	-53	i	nt
CC(C)C(=O)N[C@@H]1c2ccccc2CC[C@@H]1O	nt	nt	nt	i
SMILES	DNA FID counter	MEX-5 binding	core dimer inh	NRP1-CendR mod
Cc1ccc(NC2CCCN(C(=O)c3ccc4nccnc4c3)C2)cc1C (stereo unspecified)	i	i	nt	43.3
CCC(=O)N1CCCC1(C)C(=O)NCc1ccc(SC)cc1 (stereo unspecified)	nt	nt	nt	i
CN(C)CCCOC(=O)c1cc2ccccc2o1	i	i	i	24
C#CCn1c2ccccc2c(=O)n1CCOc1ccccc1OC	nt	nt	nt	i
CCN(c1ccccc1)S(=O)(=O)c1ccc(C(=O)N(CCCN(C)C)c2nc3cc4c(cc3s2)OCO4)cc1	i	i	i	22.5
COc1cccc(C(O)c2nc(-c3ccccc3)cs2)c1 (stereo unspecified)	nt	nt	nt	i
Cc1cc(C)n(-c2nnc3n2N=C(c2ccccc2)CS3)n1	i	i	i	i
O=C(NCC[C@@H]1CC[C@@H](NC(=O)c2cnccn2)[C@@H](CO)O1)c1ccc2c(c1)OCO2	nt	nt	nt	i
CC(Sc1nnnn1-c1ccccc1)C(=O)NC1CCCC1 (stereo unspecified)	nt	nt	nt	i
